The subject of one assay is Porphyromonas gingivalis. The experiment in a line: Antibacterial activity against Porphyromonas gingivalis after 48 hrs by microtiter plate method. In kind it is functional. In outline: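 Broth microdilution in trypticase soy broth-yeast extract with 0.05% cysteine hydrochloride, menadione (0.02 μg/mL), hemin (5 μg/mL) and 0.02% potassium nitrate. Inoculum 5 × 10^5 CFU/mL; serially diluted test agent, triplicates per concentration. Incubated anaerobically (10% H₂, 5% CO₂, 85% N₂), 37 °C, 48 h. Turbidity read at 650 nm; MIC = lowest concentration keeping absorbance <0.05.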

For the next assay, the system named is Streptococcus mutans. Kind of assay: Antibacterial activity against Streptococcus mutans after 48 hrs by microtiter plate method. In kind it is functional. In short, it runs like this:
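Brain-heart infusion broth, inoculum 5 × 10^6 CFU/mL, serial dilutions of test agent in triplicate per concentration, 37 °C for 48 h. Controls were inoculated medium without test agent; blanks were uninoculated medium. Growth read spectrophotometrically at 650 nm; MIC taken as minimum concentration limiting turbidity to <0.05 absorbance.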

Molecules are shown by their SMILES. ≈ marks a conversion by molar mass, not a printed value. Calls of active or inactive are those of the source. The calls are words filed in the database; no cut-off is given here.

For `CC(=O)O[C@H]1CC[C@]2(C)[C@H]3CC=C4[C@@H]5CC(C)(C)CC[C@]5(C)CC[C@@]4(C)[C@]3(C)C[C@@H](O)[C@H]2C1(C)C`, the MIC against Porphyromonas gingivalis was 78 µg/mL (≈ 161 µM); in the assay on Streptococcus mutans, more than 1250 µg/mL.
The matching figures for `N=C(NCCCCCCNC(=N)NC(=N)Nc1ccc(Cl)cc1)NC(=N)Nc1ccc(Cl)cc1` [CHLORHEXIDINE]: 0.312 µg/mL (≈ 0.617 µM) and 0.312 µg/mL (≈ 0.617 µM).
The matching figures for `C/C(=C\C=C\[C@@H](C)[C@H]1CC[C@@]2(C)[C@@H]3CC[C@H]4C(C)(C)[C@@H](O[C@H]5O[C@@H](CO)[C@H](O)[C@@H](O[C@@H]6O[C@H](CO)[C@@H](O)[C@H](O)[C@H]6O)[C@@H]5O[C@@H]5O[C@H](CO[C@H]6O[C@@H](CO)[C@H](O)[C@@H](O)[C@@H]6O)[C@@H](O)[C@H](O)[C@H]5O[C@@H]5O[C@@H](C)[C@H](O)[C@@H](O)[C@H]5O)CC[C@@]45C[C@@]35CC[C@]12C)C(=O)O`: 156 µg/mL (≈ 125 µM) and more than 1250 µg/mL.
`CC1(C)CC[C@]2(C(=O)O)CC[C@]3(C)C(=CC[C@@H]4[C@@]5(C)CC[C@H](O)C(C)(C)[C@@H]5CC[C@]43C)[C@@H]2C1` [OLEANOLIC_ACID] had an MIC against Porphyromonas gingivalis of 625 µg/mL (≈ 1370 µM).
`O=c1c(O)c(-c2ccc(O)cc2)oc2cc(O)cc(O)c12`: the result in the assay with Porphyromonas gingivalis was Active.
Same read-out and setting: next, `O=c1c(O)c(-c2cc(O)c(O)c(O)c2)oc2cc(O)cc(O)c12`: “Active”.
On to `CC1(C)CC[C@]2(C(=O)O[C@@H]3O[C@H](CO)[C@@H](O)[C@H](O)[C@H]3O)[C@H](O)C[C@]3(C)C(=CC[C@@H]4[C@@]5(C)C[C@H](O)[C@H](O)C(C)(C)[C@@H]5[C@H](O)C[C@]43C)[C@@H]2C1`, for which the MIC is 312 µg/mL (≈ 468 µM) in the assay on Porphyromonas gingivalis and more than 1250 µg/mL against Streptococcus mutans.
The matching figures for `C[C@@H]1O[C@@H](OC(=O)[C@]23CCC(C)(C)C[C@H]2C2=CC[C@@H]4[C@@]5(C)C[C@H](O)[C@H](O[C@@H]6O[C@H](CO)[C@@H](O)[C@H](O)[C@H]6O)[C@@](C)(CO)[C@@H]5[C@H](O)C[C@@]4(C)[C@]2(C)C[C@H]3O)[C@H](O)[C@H](O)[C@H]1O`: 78 µg/mL (≈ 94.1 µM) and more than 1250 µg/mL.
The matching figures for `C[C@@H]1O[C@@H](OC(=O)[C@]23CCC(C)(C)C[C@H]2C2=CC[C@@H]4[C@@]5(C)C[C@H](O)[C@H](O[C@@H]6O[C@H](CO)[C@@H](O)[C@H](O)[C@H]6O)C(C)(C)[C@@H]5[C@H](O)C[C@@]4(C)[C@]2(C)C[C@H]3O)[C@H](O)[C@H](O)[C@H]1O`: 312 µg/mL (≈ 384 µM) and more than 1250 µg/mL.
Regarding `COc1cc(O)c2c(=O)c(O)c(-c3ccc(O)cc3)oc2c1`, the result with Porphyromonas gingivalis was Active.
As for `CC(=O)O[C@H]1CC[C@]2(C)[C@H]3CC=C4[C@@H]5CC(C)(C)CC[C@]5(C(=O)O)CC[C@@]4(C)[C@]3(C)CC[C@H]2C1(C)C` [ACETYL OLEANOLIC ACID], the minimum inhibitory concentration (MIC) was 39 µg/mL (≈ 78.2 µM) in the assay with Porphyromonas gingivalis and more than 1250 µg/mL in the assay with Streptococcus mutans.

One may read the MIC as the lowest concentration that inhibits growth of the organism. High values mean a less susceptible organism, low ones a more susceptible organism.

(Values after ChEMBL document CHEMBL1144123, “Activity of triterpenoid glycosides from the root bark of Mussaenda macrophylla against two oral pathogens” (1999).)
